Experimental data reported in ChEMBL document CHEMBL5058577, “EUbOPEN Chemogenomics Library 2 (Multiplex)” (2022).

Test system: HEK-293T
Experiment: Multiplex assay against HEK293T
Assay type: toxicity, cell-based
Conditions: human
Method in brief: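 Cells were classed with CellPathfinder machine-learning gating, first as Hoechst high-intensity objects or normal cells, then (normal cells) as healthy, pyknosed or fragmented nuclei, and finally (pyknosed cells) as mitotic or apoptotic. Staining of live cells at seeding used Hoechst33342, BioTracker Green Microtubule Cytoskeleton Dye, MitoTracker Red and Annexin V Alexa Fluor 680, with imaging on a CQ1 microscope at 37°C and 5% CO2 after compound addition. Tubulin, mitochondrial-mass and membrane-permeability phenotypes are per cents of healthy-nucleus cells.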

[1] = 12 h, 1 µM, compound concentration 1 uM, replicate 1
[2] = 12 h, 1 µM, compound concentration 1 uM, replicate 2
[3] = 12 h, 10 µM, compound concentration 10 uM, replicate 1
[4] = 12 h, 10 µM, compound concentration 10 uM, replicate 2
[5] = 24 h, 1 µM, compound concentration 1 uM, replicate 1
[6] = 24 h, 1 µM, compound concentration 1 uM, replicate 2
[7] = 24 h, 10 µM, compound concentration 10 uM, replicate 1
[8] = 24 h, 10 µM, compound concentration 10 uM, replicate 2
[9] = 48 h, 1 µM, compound concentration 1 uM, replicate 1
[10] = 48 h, 1 µM, compound concentration 1 uM, replicate 2
[11] = 48 h, 10 µM, compound concentration 10 uM, replicate 1
[12] = 48 h, 10 µM, compound concentration 10 uM, replicate 2

Cl.NCCc1ccc(O)c(O)c1 [DOPAMINE HYDROCHLORIDE]
Population Apoptotic (%) [1]: 31% | Population Fragmented Nuclei (%) [1]: 6% | Population Healthy Nuclei (%) [1]: 77% | Population Hoechst High Intensity Objects (%) [1]: 10% | Population Membrane Permeable-Phenotype (%) [1]: 0% | Population Mitochondria Different-Phenotype (%) [1]: 54% | Population Mitotic Cells (%) [1]: 68% | Population Normal (%) [1]: 89% | Population Pyknosed Nuclei (%) [1]: 16% | Population Tubulin-Different-Phenotype (%) [1]: 36% | Total Cell Count [1]: 324 | Population Apoptotic (%) [2]: 54% | Population Fragmented Nuclei (%) [2]: 7% | Population Healthy Nuclei (%) [2]: 78% | Population Hoechst High Intensity Objects (%) [2]: 6% | Population Mitochondria Different-Phenotype (%) [2]: 58% | Population Mitotic Cells (%) [2]: 46% | Population Normal (%) [2]: 93% | Population Pyknosed Nuclei (%) [2]: 14% | Population Tubulin-Different-Phenotype (%) [2]: 18% | Total Cell Count [2]: 372 | Population Apoptotic (%) [3]: 46% | Population Fragmented Nuclei (%) [3]: 5% | Population Healthy Nuclei (%) [3]: 77% | Population Hoechst High Intensity Objects (%) [3]: 6% | Population Membrane Permeable-Phenotype (%) [3]: 0% | Population Mitochondria Different-Phenotype (%) [3]: 57% | Population Mitotic Cells (%) [3]: 53% | Population Normal (%) [3]: 93% | Population Pyknosed Nuclei (%) [3]: 17% | Population Tubulin-Different-Phenotype (%) [3]: 43% | Total Cell Count [3]: 344 | Population Apoptotic (%) [4]: 37% | Population Healthy Nuclei (%) [4]: 83% | Population Hoechst High Intensity Objects (%) [4]: 5% | Population Mitochondria Different-Phenotype (%) [4]: 51% | Population Mitotic Cells (%) [4]: 62% | Population Normal (%) [4]: 94% | Population Pyknosed Nuclei (%) [4]: 11% | Population Tubulin-Different-Phenotype (%) [4]: 23% | Total Cell Count [4]: 413 | Population Apoptotic (%) [5]: 44% | Population Fragmented Nuclei (%) [5]: 9% | Population Healthy Nuclei (%) [5]: 76% | Population Hoechst High Intensity Objects (%) [5]: 4% | Population Membrane Permeable-Phenotype (%) [5]: 1% | Population Mitochondria Different-Phenotype (%) [5]: 40% | Population Mitotic Cells (%) [5]: 55% | Population Normal (%) [5]: 95% | Population Pyknosed Nuclei (%) [5]: 13% | Population Tubulin-Different-Phenotype (%) [5]: 19% | Total Cell Count [5]: 451 | Population Apoptotic (%) [6]: 20% | Population Fragmented Nuclei (%) [6]: 8% | Population Healthy Nuclei (%) [6]: 85% | Population Hoechst High Intensity Objects (%) [6]: 5% | Population Membrane Permeable-Phenotype (%) [6]: 0% | Population Mitochondria Different-Phenotype (%) [6]: 46% | Population Mitotic Cells (%) [6]: 79% | Population Normal (%) [6]: 94% | Population Pyknosed Nuclei (%) [6]: 5% | Population Tubulin-Different-Phenotype (%) [6]: 11% | Total Cell Count [6]: 478 | Population Apoptotic (%) [7]: 39% | Population Fragmented Nuclei (%) [7]: 7% | Population Healthy Nuclei (%) [7]: 79% | Population Hoechst High Intensity Objects (%) [7]: 5% | Population Membrane Permeable-Phenotype (%) [7]: 0% | Population Mitochondria Different-Phenotype (%) [7]: 36% | Population Mitotic Cells (%) [7]: 60% | Population Normal (%) [7]: 94% | Population Pyknosed Nuclei (%) [7]: 12% | Population Tubulin-Different-Phenotype (%) [7]: 23% | Total Cell Count [7]: 393 | Population Apoptotic (%) [8]: 38% | Population Fragmented Nuclei (%) [8]: 9% | Population Healthy Nuclei (%) [8]: 83% | Population Mitochondria Different-Phenotype (%) [8]: 40% | Population Mitotic Cells (%) [8]: 61% | Population Pyknosed Nuclei (%) [8]: 7% | Population Tubulin-Different-Phenotype (%) [8]: 15% | Total Cell Count [8]: 533 | Population Apoptotic (%) [9]: 19% | Population Fragmented Nuclei (%) [9]: 14% | Population Healthy Nuclei (%) [9]: 78% | Population Hoechst High Intensity Objects (%) [9]: 4% | Population Membrane Permeable-Phenotype (%) [9]: 1% | Population Mitochondria Different-Phenotype (%) [9]: 23% | Population Mitotic Cells (%) [9]: 80% | Population Normal (%) [9]: 95% | Population Pyknosed Nuclei (%) [9]: 7% | Population Tubulin-Different-Phenotype (%) [9]: 14% | Total Cell Count [9]: 785 | Population Apoptotic (%) [10]: 23% | Population Fragmented Nuclei (%) [10]: 10% | Population Healthy Nuclei (%) [10]: 81% | Population Membrane Permeable-Phenotype (%) [10]: 0% | Population Mitochondria Different-Phenotype (%) [10]: 20% | Population Mitotic Cells (%) [10]: 76% | Population Tubulin-Different-Phenotype (%) [10]: 7% | Total Cell Count [10]: 638 | Population Apoptotic (%) [11]: 30% | Population Fragmented Nuclei (%) [11]: 14% | Population Healthy Nuclei (%) [11]: 79% | Population Hoechst High Intensity Objects (%) [11]: 3% | Population Membrane Permeable-Phenotype (%) [11]: 0% | Population Mitochondria Different-Phenotype (%) [11]: 24% | Population Mitotic Cells (%) [11]: 70% | Population Normal (%) [11]: 96% | Population Pyknosed Nuclei (%) [11]: 6% | Population Tubulin-Different-Phenotype (%) [11]: 13% | Total Cell Count [11]: 660 | Population Apoptotic (%) [12]: 17% | Population Fragmented Nuclei (%) [12]: 12% | Population Healthy Nuclei (%) [12]: 83% | Population Hoechst High Intensity Objects (%) [12]: 1% | Population Mitochondria Different-Phenotype (%) [12]: 17% | Population Mitotic Cells (%) [12]: 82% | Population Normal (%) [12]: 98% | Population Pyknosed Nuclei (%) [12]: 4% | Population Tubulin-Different-Phenotype (%) [12]: 7% | Total Cell Count [12]: 859
